The results in this text go back to ChEMBL document CHEMBL1132389, “Novel farnesol and geranylgeraniol analogues: A potential new class of anticancer agents directed against protein prenylation” (J Med Chem, 1999).

Usually IC50 stands for the concentration needed to halve the response being measured. The term Km denotes the concentration of substrate that gives half-maximal velocity.

In data set [1] the test system is NIH3T3. Nature of the data set: Inhibition of anchorage independent growth of H-Ras(61L)-transformed NIH3T3 fibroblasts in soft agar. Conditions: Mus musculus. The data set is classed as functional, cell-based. The method in brief:
(§1)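 NIH3T3 fibroblasts transfected with H-Ras(61L) (H-Ras-F) or H-Ras(61L)CVLL (H-Ras-GG), kept in DMEM with 10% calf serum and 1% antibiotic/antimycotic at 37 °C, 10% CO2. Two-layer soft agar (0.6% bottom, 0.3% top). Cells seeded in the top layer with compound in ethanol over a concentration range, added only at seeding. Grown 2 weeks at 37 °C. Colonies stained with p-iodonitrotetrazolium violet 24 h before image-analysis count. IC50 reported.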

Data set [2] concerns NIH3T3. The data set is described as follows: Inhibition of anchorage independent growth of H-Ras(61L)CVLL-transformed NIH3T3 fibroblasts in soft agar. As to conditions: Mus musculus. The data set is classed as functional, cell-based. The procedure, abridged:
as §1

Data set [3] concerns the target Protein farnesyl/geranylgeranyl transferase (Homo sapiens) (UniProt P49354+P49356+P53609). The data set is described as follows: Relative IC50 for farnesyl and geranylgeranyl transferase. The data set is classed as protein-complex assay.
In data set [4] the target is T1, Protein farnesyltransferase (Homo sapiens, UniProt P49354+P49356). Nature of the data set: Inhibition of recombinant farnesyltransferase (mFTase) in scintillation proximity assay. It counts as protein-complex assay. The procedure, abridged: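 Recombinant mammalian FTase in scintillation proximity assay with streptavidin beads. Substrates: tritiated FPP (15–30 Ci/mmol, final 0.12 μM) and biotin-Aha-TKCVIM peptide (final 0.1 μM). IC50 determined. Ki from the same system with varied tritiated FPP concentrations.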

Data set [5] concerns the target Geranylgeranyl transferase type I (Homo sapiens, UniProt P49354+P53609). Nature of the data set: Inhibition of recombinant Geranylgeranyl transferase type I in scintillation proximity assay. It counts as protein-complex assay. The method in brief: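 Recombinant mammalian GGTase I in scintillation proximity assay with streptavidin beads, using tritiated GGPP and biotin-Aha-TKCVIL peptide as substrates. Run in the same manner as the FTase assay. IC50 and Ki values determined.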
(In general: In a scintillation proximity assay essentially only radioactivity close to the scintillant gives light.)

Data set [6] addresses T1, Protein farnesyltransferase. Nature of the data set: Relative Vmax compared to FPP in continuous spectrofluorimetric assay.
Data set [7] concerns C=C/C(=C\COP(=O)(O)OP(=O)(O)O)CC/C=C(\C)CCC=C(C)C. The data set is described as follows: (§2) Km determined in continuous spectrofluorimetric assay. It counts as protein-complex assay. As to conditions: Homo sapiens. The method in brief: (§3)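 Continuous fluorimetric assay with recombinant mammalian FTase and dansyl-GCVLS peptide. Buffer: Tris-HCl pH 7.0, DTT, MgCl2, ZnCl2, with 0.4% n-dodecyl-β-D-maltoside solution. Premixed 5 min at 30 °C. Isoprenoid diphosphate at final 0.10 to 5 μM. Reaction started with enzyme. Fluorescence (ex 350, em 486 nm) read for 300 s at 30 °C. Linear rate converted to μM/s using a separately measured enhancement factor for each substrate. Km derived from the rates.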

Data set [8] relates to C=CC/C(=C\COP(=O)(O)OP(=O)(O)O)CC/C=C(\C)CCC=C(C)C. Described as §2. Conditions: Homo sapiens. It counts as protein-complex assay. The method in brief:
as §3

With `C=CC/C(=C\CO)CC/C=C(\C)CCC=C(C)C`, the half-inhibitory concentration (IC50) in the data set with NIH3T3 [1] was 10.2 µM; with NIH3T3 [2], > 25 µM.

With `CC/C(=C\CO)CC/C=C(\C)CCC=C(C)C`, the IC50 in the data set with NIH3T3 [1] and in the data set on NIH3T3 [2] was > 25 µM in each case.

For `CC(C)=CCC/C(C)=C/CC/C(=C/CO)c1ccccc1`, the half-maximal inhibitory concentration (IC50) in the data set with NIH3T3 [1] and in the data set with NIH3T3 [2] was > 25 µM throughout.

Regarding `C=CC/C(=C\COP(=O)(O)OP(=O)(O)O)CC/C=C(\C)CC/C=C(\C)CCC=C(C)C`, the Ratio in data set [3] was determined as 7.5. Besides, the half-maximal inhibitory concentration (IC50) in data set [4] was determined as 0.453 µM.

For `CC/C(=C\COP(=O)(O)OP(=O)(O)O)CC/C=C(\C)CCC=C(C)C`, the Ratio in data set [3] is > 460. Further, the figures for the IC50 in data set [4] and in data set [5] were 0.215 µM and > 100 µM, respectively.

For `C=C/C(=C\COP(=O)(O)OP(=O)(O)O)CC/C=C(\C)CC/C=C(\C)CCC=C(C)C`, in data set [3], the Ratio turned out to be 4.3. Moreover, the IC50 in data set [4] was determined as 0.715 µM; in data set [5], 3.05 µM.

Turning to `CC(C)=CCC/C(C)=C/CC/C(=C/COP(=O)(O)OP(=O)(O)O)c1ccccc1`, in data set [3], the Ratio was > 340. For the same compound, the 50% inhibitory concentration (IC50) in data set [4] is 0.299 µM; in data set [5] it was > 100 µM.

As to `C=CC/C(=C\COP(=O)(O)OP(=O)(O)O)CC/C=C(\C)CCC=C(C)C`, the Ratio in data set [3] was > 530. The half-maximal inhibitory concentration (IC50) in data set [4] was 0.189 µM; in data set [5] it was > 100 µM. In data set [6], this compound came in with a Krel of 0.0711.

For the compound `C=CC/C(=C\CO)CC/C=C(\C)CC/C=C(\C)CCC=C(C)C`, the 50% inhibitory concentration (IC50) was > 25 µM in the data set with NIH3T3 [1] and 4.6 µM in the data set on NIH3T3 [2].

Regarding `C=C/C(=C\CO)CC/C=C(\C)CC/C=C(\C)CCC=C(C)C`, the half-maximal inhibitory concentration (IC50) in the data set on NIH3T3 [1] amounted to 18 µM; in the data set on NIH3T3 [2] it was 13.9 µM.

As for “Protein farnesyltransferase (Homo sapiens) (from UniProt P49354+P49356)”, the Km in data set [7] worked out at 0.156 µM; in data set [8], 0.703 µM.

In the case of `CC(C)=CCC/C(C)=C/CC/C(=C/COP(=O)(O)OP(=O)(O)O)C(C)(C)C`, the Ratio in data set [3] worked out at 1600. The IC50 in data set [4] stood at 0.031 µM; in data set [5], 50 µM.

As for `C=C/C(=C\CO)CC/C=C(\C)CCC=C(C)C`, the half-inhibitory concentration (IC50) in the data set with NIH3T3 [1] came to 10.9 µM; with NIH3T3 [2] it was 14.1 µM.

For `C=C/C(=C\COP(=O)(O)OP(=O)(O)O)CC/C=C(\C)CCC=C(C)C`, the Ratio in data set [3] was found to be 600. Moreover, the 50% inhibitory concentration (IC50) worked out at 0.173 µM in data set [4] and 100 µM in data set [5]. In data set [6], this compound gave a Krel of 0.524.
